Data as given in ChEMBL document CHEMBL1208737, “Synthesis and in vitro evaluation of N-alkyl-3-hydroxy-3-(2-imino-3-methyl-5-oxoimidazolidin-4-yl)indolin-2-one analogs as potential anticancer agents” (2010).

Experiments:
Type in all cases: functional
[1] = test system: LOX IMVI; experiment: Growth inhibition of human LOXIMVI cells by sulforhodamine B assay
In short: (§1)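 Five-dose response testing across the 57-line human tumour panel. Growth effect was plotted against log10 drug concentration for each cell line. GI50 is the molar concentration giving a 50% reduction in net protein increase relative to untreated control cells. TGI (total growth inhibition) and LC50 (concentration lethal to 50% of cells) were read from the same curves.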

[2] = test system: MCF7; experiment: Growth inhibition of human MCF7 cells by sulforhodamine B assay
In short: (§2)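 Five-dose response testing across a 57-line human tumour panel (leukemia, non-small cell lung, colon, CNS, melanoma, ovarian, renal, prostate, breast), done after a single-dose primary screen run per the NCI method. Effect plotted against log10 molar drug concentration for each cell line. GI50 is the concentration giving a 50% reduction in net protein increase versus control cells.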

[3] = test system: M14; experiment: Growth inhibition of human M14 cells by sulforhodamine B assay; in short: as §2
[4] = test system: HT-29; experiment: Growth inhibition of human HT-29 cells by sulforhodamine B assay; in short: as §2
[5] = test system: UACC-62; experiment: Growth inhibition of human UACC62 cells by sulforhodamine B assay
In short: (§3)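 Part of a 57-line human tumour cell panel run at five doses. Growth effect was plotted against log10 molar drug concentration for each cell line. GI50 is the concentration giving a 50% reduction in net protein increase relative to untreated control cells, read from the dose-response curve.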

[6] = test system: MDA-MB-468; experiment: Growth inhibition of human MDA-MB-468 cells by sulforhodamine B assay; in short: as §2
[7] = test system: SK-OV-3; experiment: Growth inhibition of human SKOV3 cells by sulforhodamine B assay; in short: as §2
[8] = test system: NCI-H522; experiment: Growth inhibition of human NCI-H522 cells by sulforhodamine B assay; in short: as §2
[9] = test system: DU-145; experiment: Growth inhibition of human DU145 cells by sulforhodamine B assay; in short: as §2
[10] = test system: NCI-H322M; experiment: Growth inhibition of human NCI-H322M cells by sulforhodamine B assay; in short: as §2
[11] = test system: BT-549; experiment: Growth inhibition of human BT549 cells by sulforhodamine B assay; in short: as §2
[12] = test system: EKVX; experiment: Growth inhibition of human EKVX cells by sulforhodamine B assay; in short: as §2
[13] = test system: MDA-MB-231; experiment: Growth inhibition of human MDA-MB-231 cells by sulforhodamine B assay; in short: as §2
[14] = Growth inhibition of human Hs 578T cells by sulforhodamine B assay; in short: as §2
[15] = test system: SNB-75; experiment: Growth inhibition of human SNB75 cells by sulforhodamine B assay; in short: as §2
[16] = test system: T47D; experiment: Growth inhibition of human T47D cells by sulforhodamine B assay; in short: as §3
[17] = test system: SN12C; experiment: Growth inhibition of human SN12C cells by sulforhodamine B assay; in short: as §2
[18] = test system: SW-620; experiment: Growth inhibition of human SW620 cells by sulforhodamine B assay; in short: as §2
[19] = test system: SK-MEL-5; experiment: Growth inhibition of human SK-MEL-5 cells by sulforhodamine B assay; in short: as §2
[20] = test system: SNB-19; experiment: Growth inhibition of human SNB19 cells by sulforhodamine B assay; in short: as §2
[21] = test system: CAKI-1; experiment: Growth inhibition of human Caki1 cells by sulforhodamine B assay; in short: as §2
[22] = test system: OVCAR-3; experiment: Growth inhibition of human OVCAR-3 cells by sulforhodamine B assay; in short: as §2
[23] = test system: HCC 2998; experiment: Growth inhibition of human HCC2998 cells by sulforhodamine B assay; in short: as §2
[24] = test system: ACHN; experiment: Growth inhibition of human ACHN cells by sulforhodamine B assay; in short: as §2
[25] = test system: SF-295; experiment: Growth inhibition of human SF295 cells by sulforhodamine B assay; in short: as §2
[26] = test system: NCI-H460; experiment: Growth inhibition of human NCI-H460 cells by sulforhodamine B assay; in short: as §2
[27] = test system: SK-MEL-2; experiment: Growth inhibition of human SK-MEL-2 cells by sulforhodamine B assay; in short: as §2
[28] = test system: COLO 205; experiment: Growth inhibition of human COLO205 cells by sulforhodamine B assay; in short: as §2
[29] = test system: NCI-H226; experiment: Growth inhibition of human NCI-H226 cells by sulforhodamine B assay; in short: as §2
[30] = test system: K562; experiment: Growth inhibition of human K562 cells by sulforhodamine B assay; in short: as §2
[31] = test system: SF-539; experiment: Growth inhibition of human SF539 cells by sulforhodamine B assay; in short: as §2
[32] = test system: MOLT-4; experiment: Growth inhibition of human MOLT4 cells by sulforhodamine B assay; in short: as §2
[33] = test system: OVCAR-4; experiment: Growth inhibition of human OVCAR4 cells by sulforhodamine B assay; in short: as §2
[34] = test system: PC-3; experiment: Growth inhibition of human PC3 cells by sulforhodamine B assay; in short: as §2
[35] = test system: NCI/ADR-RES; experiment: Growth inhibition of human NCI/ADR-RES cells by sulforhodamine B assay; in short: as §2
[36] = test system: HOP-62; experiment: Growth inhibition of human HOP62 cells by sulforhodamine B assay; in short: as §2
[37] = test system: SF-268; experiment: Growth inhibition of human SF268 cells by sulforhodamine B assay; in short: as §2
[38] = Growth inhibition of human […] cells by sulforhodamine B assay; in short: as §2
[39] = test system: A549; experiment: Growth inhibition of human A549 cells by sulforhodamine B assay; in short: as §1
[40] = test system: HCT-116; experiment: Growth inhibition of human HCT116 cells by sulforhodamine B assay; in short: as §2
[41] = test system: CCRF-CEM; experiment: Growth inhibition of human CCRF-CEM cells by sulforhodamine B assay; in short: as §2
[42] = test system: RXF 393; experiment: Growth inhibition of human RXF393 cells by sulforhodamine B assay; in short: as §2
[43] = test system: 786-0; experiment: Growth inhibition of human 786-0 cells by sulforhodamine B assay; in short: as §2
[44] = read-out: LC50 (the source's name)

Work on `COc1ccc(CN2C(=O)C(O)(C3C(=O)NC(=N)N3C)c3cc(Cl)ccc32)cc1` (stereo not drawn) yielded a GI50 [1] of 0.75 µM, a TGI [1] of 11.8 µM and a CC50 [1, 44] of 60 µM. It also gave a GI50 [2] of 3.22 µM, an LC50 (concentration killing 50% of starting cells) [2] of over 100 µM and a GI50 [3] of 3.59 µM. For the same compound, the LC50 [3] was 61.4 µM, the GI50 [4] was 1.38 µM and the LC50 [4] was 44.1 µM. It also gave a GI50 [5] of 23.4 µM, a CC50 [5, 44] of over 100 µM and a GI50 [6] of 2.29 µM. It also gave an LC50 (concentration causing 50% net cell kill) [6] of over 100 µM, a GI50 [7] of 30.1 µM and a CC50 [7, 44] of over 100 µM. It also gave a GI50 [8] of 1.86 µM, an LC50 (concentration killing 50% of cells) [8] of 20.5 µM and a GI50 [9] of 3.76 µM. The CC50 [9, 44] was 74.6 µM, the GI50 [10] was 14.3 µM and the CC50 [10, 44] was over 100 µM. It also gave a GI50 [11] of 2.98 µM, an LC50 [11] of 54.9 µM and a GI50 [12] of 28.5 µM. The LC50 [12] was over 100 µM, the GI50 [13] was 8.55 µM and the CC50 [13, 44] was over 100 µM. The GI50 [14] was 2.04 µM, the CC50 [14, 44] was over 100 µM and the GI50 [15] was 3.39 µM. The CC50 [15, 44] was over 100 µM, the GI50 [16] was 13.5 µM and the LC50 [16] was over 100 µM. It also gave a GI50 [17] of 5.94 µM, a CC50 [17, 44] of over 100 µM and a GI50 [18] of 2.59 µM. The CC50 [18, 44] was 49.6 µM, the GI50 [19] was 22.6 µM and the CC50 [19, 44] was over 100 µM. For the same compound, the GI50 [20] was 17.2 µM, the CC50 [20, 44] was over 100 µM and the GI50 [21] was 1.98 µM. It also gave a CC50 [21, 44] of over 100 µM, a GI50 [22] of 2.08 µM and a CC50 [22, 44] of 11.5 µM. The GI50 [23] was 18.7 µM, the LC50 [23] was 73.9 µM and the GI50 [24] was 20.4 µM. The CC50 [24, 44] was over 100 µM, the GI50 [25] was 3.71 µM and the CC50 [25, 44] was over 100 µM. The GI50 [26] was 26.8 µM, the LC50 [26] was over 100 µM and the GI50 [27] was 10.4 µM. For the same compound, the CC50 [27, 44] was 96 µM, the GI50 [28] was 14.3 µM and the CC50 [28, 44] was over 100 µM. For the same compound, the GI50 [29] was 26.8 µM, the CC50 [29, 44] was over 100 µM and the GI50 [30] was 5.04 µM. The CC50 [30, 44] was over 100 µM, the GI50 [31] was 3.12 µM and the CC50 [31, 44] was 79.1 µM. It also gave a GI50 [32] of 2.94 µM, a CC50 [32, 44] of over 100 µM and a GI50 [33] of 5.52 µM. For the same compound, the CC50 [33, 44] was over 100 µM, the GI50 [34] was 4.27 µM and the CC50 [34, 44] was over 100 µM. It also gave a GI50 [35] of 1.88 µM, a CC50 [35, 44] of 36.5 µM and a GI50 [36] of 5.12 µM. For the same compound, the CC50 [36, 44] was over 100 µM, the GI50 [37] was 3.31 µM and the CC50 [37, 44] was 64.9 µM. For the same compound, the GI50 [38] was 2.62 µM, the CC50 [38, 44] was over 100 µM and the GI50 [39] was 0.19 µM. For the same compound, the LC50 [39] was 10.9 µM, the TGI [39] was 1.96 µM and the GI50 [40] was 3 µM. The LC50 [40] was 34.5 µM, the GI50 [41] was 2.06 µM and the CC50 [41, 44] was over 100 µM. For the same compound, the GI50 [42] was 6.29 µM, the CC50 [42, 44] was over 100 µM and the GI50 [43] was 3.44 µM. It also gave a CC50 [43, 44] of 43 µM.
